Reference: ChEMBL document CHEMBL4177755, “Combating Drug-Resistant Fungi with Novel Imperfectly Amphipathic Palindromic Peptides” (J Med Chem, 2018)

Legend:
Candida albicans [1] = assay: Fungicidal activity against Candida albicans isolated from alveolar fluid after 96 hrs; format: functional; settings: read-out: MFC99.9
Procedure, shortened: (§1)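 After the 48 h, 28 °C broth microdilution in MOPS-buffered RPMI 1640 (inoculum (0.5−1) × 10^3 CFU/mL), 50 μL from each well was plated on YM agar for a further 48 h at 28 °C. MFC is the lowest concentration killing at least 99.9% of cells. Triplicate, three biological replicates.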

Salmonella typhimurium = assay: Antibacterial activity against Salmonella typhimurium ATCC 14028 after 24 hrs; format: functional, Salmonella enterica subsp. enterica serovar Typhimurium; settings: Salmonella enterica, ATCC 14028, 24 h
Procedure, shortened: (§2)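 Broth microdilution. Mid-log bacteria in MHB at a final (0.5−1) × 10^5 CFU/mL were mixed with equal volumes of peptide serially diluted in 0.2% BSA. Plates were incubated 24 h at 37 °C and read at A492. MIC is the lowest concentration inhibiting 95% of growth. Each test was repeated at least 3 times.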

Candida albicans [2] = assay: Antifungal activity against fluconazole-resistant Candida albicans 56452 after 48 hrs by broth microdilution method; format: functional; settings: Candida albicans, 56452, 48 h
Procedure, shortened: (§3)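 Modified CLSI M27-A2 broth microdilution. Yeast at (0.5−1) × 10^3 CFU/mL in MOPS-buffered RPMI 1640 was mixed 1:1 with peptide serially diluted in 0.2% BSA and incubated 48 h at 28 °C. Absorbance was read at 492 nm; MIC is the lowest concentration inhibiting 95% of growth. Triplicate, three biological replicates.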

Escherichia coli [3] = assay: Antibacterial activity against Escherichia coli ATCC 25922 after 18 hrs in presence of MgCl2 by broth dilution method; format: functional; settings: ATCC 25922, 18 h
[4] = Bactericidal activity against Salmonella pullorum ATCC 7913; format: functional, Salmonella enterica subsp. enterica serovar Pullorum; settings: Salmonella enterica, read-out: MBC99.9
Procedure, shortened: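 Wells from the 24 h, 37 °C MHB microdilution plates (bacteria at a final (0.5−1) × 10^5 CFU/mL; peptide diluted in 0.2% BSA) were plated on agar and incubated overnight. MBC is the lowest concentration killing >99.9% of cells. Each test was reproduced at least 3 times.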

Candida tropicalis = assay: Fungicidal activity against Candida tropicalis cgmcc 2.1975 after 96 hrs; format: functional; settings: cgmcc 2.1975, 96 h, read-out: MFC99.9
Procedure, shortened: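 Wells from the 48 h, 28 °C RPMI 1640/MOPS microdilution plates were plated on YM agar and incubated a further 48 h at 28 °C. MFC is the lowest concentration killing at least 99.9% of cells. Run in triplicate with three biological replicates.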

Pichia kudriavzevii = assay: Antifungal activity against Candida krusei cgmcc 2.1857 after 48 hrs by broth microdilution method; format: functional; settings: cgmcc 2.1857, 48 h
Procedure, shortened: (§4)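 Modified CLSI M27-A2 broth microdilution. Yeast were suspended in MOPS-buffered RPMI 1640 at a final (0.5−1) × 10^3 CFU/mL and mixed 1:1 with peptide serially diluted in 0.2% BSA. Plates were incubated 48 h at 28 °C and read at A492. MIC is the lowest concentration giving 95% inhibition. Run in triplicate with three biological replicates.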

Candida albicans [5] = assay: Antifungal activity against Candida albicans cgmcc 2.2086 in presence of NaCl by broth dilution method; format: functional
Candida albicans [6] = assay: Antifungal activity against Candida albicans 58288 after 48 hrs by broth microdilution method; format: functional; settings: Candida albicans, 58288, 48 h; procedure, shortened: as §3
Escherichia coli [7] = assay: Antibacterial activity against Escherichia coli ATCC 25922 after 18 hrs in presence of KCl by broth dilution method; format: functional; settings: ATCC 25922, 18 h
Escherichia coli [8] = assay: Antibacterial activity against Escherichia coli 1005 after 24 hrs; format: functional; settings: Escherichia coli, 1005, 24 h; procedure, shortened: as §2
Candida albicans [9] = assay: Fungicidal activity against fluconazole-resistant Candida albicans 17546 after 96 hrs; format: functional; settings: Candida albicans, 17546, 96 h; read-out: MFC99.9; procedure, shortened: as §1
Candida albicans [10] = assay: Fungicidal activity against Candida albicans cgmcc 2.2086 after 96 hrs; format: functional; settings: cgmcc 2.2086, 96 h, read-out: MFC99.9; procedure, shortened: as §1
Candida albicans [11] = assay: Antifungal activity against Candida albicans SP3902 after 48 hrs by broth microdilution method; format: functional; settings: SP3902, 48 h; procedure, shortened: as §3
HEK-293T = assay: Cytotoxicity against HEK293T cells assessed as decrease in cell viability at 64 uM after 24 hrs by MTT assay relative to control; format: cell-based; settings: human
Procedure, shortened: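 MTT viability assay. RAW264.7 or HEK293T cells at (1.0−2.0) × 10^5 per well were exposed to a peptide concentration series for 24 h at 37 °C in 5% CO2. MTT was then added at 0.5 mg/mL final for 4 h; formazan was dissolved in DMSO and read at 570 nm. Results average three independent trials.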

Candida parapsilosis = assay: Antifungal activity against Candida parapsilosis cgmcc 2.3989 after 48 hrs by broth microdilution method; format: functional; settings: Lodderomyces parapsilosis, cgmcc 2.3989, 48 h; procedure, shortened: as §4
Candida albicans [12] = assay: Antifungal activity against fluconazole-resistant Candida albicans 17546 after 48 hrs by broth microdilution method; format: functional; settings: Candida albicans, 17546, 48 h; procedure, shortened: as §3
Candida albicans [13] = assay: Antifungal activity against Candida albicans SP3931 after 48 hrs by broth microdilution method; format: functional; settings: SP3931, 48 h; procedure, shortened: as §3
Escherichia coli [14] = assay: Antibacterial activity against Escherichia coli ATCC 25922 after 18 hrs in presence of CaCl2 by broth dilution method; format: functional; settings: ATCC 25922, 18 h
Candida albicans [15] = assay: Antifungal activity against Candida albicans SP3876 after 48 hrs by broth microdilution method; format: functional; settings: SP3876, 48 h; procedure, shortened: as §3
Staphylococcus aureus = assay: Antibacterial activity against Staphylococcus aureus ATCC 25923 after 24 hrs; format: functional; settings: ATCC 25923, 24 h
Procedure, shortened: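 Modified NCCLS broth microdilution. Mid-log bacteria at (0.5−1) × 10^5 CFU/mL in MHB were mixed 1:1 with peptide serially diluted in 0.2% BSA and incubated 24 h at 37 °C. Absorbance was read at 492 nm; MIC is the lowest concentration inhibiting 95% of growth. At least 3 repeats.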

Candida albicans [16] = assay: Fungicidal activity against fluconazole-resistant Candida albicans 56214 after 96 hrs; format: functional; settings: Candida albicans, 56214, 96 h; read-out: MFC99.9; procedure, shortened: as §1
Candida albicans [17] = assay: Fungicidal activity against Candida albicans SP3931 after 96 hrs; format: functional; settings: SP3931, 96 h, read-out: MFC99.9; procedure, shortened: as §1
Candida albicans [18] = assay: Fungicidal activity against Candida albicans SP3876 after 96 hrs; format: functional; settings: SP3876, 96 h, read-out: MFC99.9; procedure, shortened: as §1
Candida albicans [19] = assay: Antifungal activity against Candida albicans SP3903 after 48 hrs by broth microdilution method; format: functional; settings: SP3903, 48 h; procedure, shortened: as §3
Erythrocyte = assay: Hemolytic activity in human RBC after 1 hr; format: ADME, cell-based
Procedure, shortened: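 Fresh human erythrocytes, diluted 10-fold in PBS pH 7.4, were mixed with equal volumes of peptide and held 1 h at 37 °C. After centrifugation at 1000g, supernatant hemoglobin was read at 576 nm. PBS set 0% and 0.1% Triton X-100 set 100% lysis. MHC is the concentration causing 10% hemolysis. At least three experiments were run, each in technical triplicate.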

Row | Substance | MFC (Candida albicans [1]) [µM] | MIC95 (Salmonella typhimurium) [µM] | MIC95 (Candida albicans [2]) [µM] | MIC (Escherichia coli [3]) [µM] | MBC [4] [µM] | MFC (Candida tropicalis) [µM] | MIC95 (Pichia kudriavzevii) [µM] | MIC (Candida albicans [5]) [µM] | MIC95 (Candida albicans [6]) [µM] | MIC (Escherichia coli [7]) [µM] | MIC95 (Escherichia coli [8]) [µM] | MFC (Candida albicans [9]) [µM] | MFC (Candida albicans [10]) [µM] | MIC95 (Candida albicans [11]) [µM] | Activity (HEK-293T) | MIC95 (Candida parapsilosis) [µM] | MIC95 (Candida albicans [12]) [µM] | MIC95 (Candida albicans [13]) [µM] | MIC (Escherichia coli [14]) [µM] | MIC95 (Candida albicans [15]) [µM] | other results
1 | H-RWWRRWRRWWR-NH2 | 8 | 8 | 8 | 8 | 8 | 4 | 2 | 16 | 2 | 16 | 8 | 4 | 8 | 4 | Toxic | 16 | 4 | 8 | 32 | 2 | MIC95 (Staphylococcus aureus): 8 µM; MFC (Candida albicans [16]): 8 µM; MFC (Candida albicans [17]): 16 µM; MFC (Candida albicans [18]): 2 µM; MIC95 (Candida albicans [19]): 2 µM; HC10 (Erythrocyte): > 128 µM
2 | H-WWRRWRRWW-NH2 | 16 | 8 | 8 | 4 | 16 | 8 | 4 | 16 | 8 | 8 | 4 | 4 | 16 | 8 | Toxic | 32 | 2 | 16 | 32 | 4 | MIC95 (Staphylococcus aureus): 4 µM; MFC (Candida albicans [16]): 8 µM; MFC (Candida albicans [17]): 32 µM; MFC (Candida albicans [18]): 4 µM; MIC95 (Candida albicans [19]): 4 µM; HC10 (Erythrocyte): > 128 µM
